Data on 1 molecule can be found in ChEMBL document CHEMBL4390691, “Discovery of 1,3-dihydro-2H-imidazo[4,5-c]quinolin-2-ones based novel, potent and PI3Kδ selective inhibitors” (Bioorg Med Chem Lett, 2019).

pIC50: −log10 of the molar value. Calls of active or inactive are those of the source. The rule behind the calls is not given here. Bounds are passed on as bounds.

For series [1], the target named is CYP2D6 (Homo sapiens, UniProt P10635). Description: Inhibition of CYP2D6 in human liver microsomes at 10 uM using testosterone/dextromethorphan as probe substrate measured after 10 mins relative to control. The class given is ADME. In general terms: Microsomes from liver hold many membrane-bound enzymes, among them those of drug oxidation.
Sequence of CYP2D6 (P10635 whole entry): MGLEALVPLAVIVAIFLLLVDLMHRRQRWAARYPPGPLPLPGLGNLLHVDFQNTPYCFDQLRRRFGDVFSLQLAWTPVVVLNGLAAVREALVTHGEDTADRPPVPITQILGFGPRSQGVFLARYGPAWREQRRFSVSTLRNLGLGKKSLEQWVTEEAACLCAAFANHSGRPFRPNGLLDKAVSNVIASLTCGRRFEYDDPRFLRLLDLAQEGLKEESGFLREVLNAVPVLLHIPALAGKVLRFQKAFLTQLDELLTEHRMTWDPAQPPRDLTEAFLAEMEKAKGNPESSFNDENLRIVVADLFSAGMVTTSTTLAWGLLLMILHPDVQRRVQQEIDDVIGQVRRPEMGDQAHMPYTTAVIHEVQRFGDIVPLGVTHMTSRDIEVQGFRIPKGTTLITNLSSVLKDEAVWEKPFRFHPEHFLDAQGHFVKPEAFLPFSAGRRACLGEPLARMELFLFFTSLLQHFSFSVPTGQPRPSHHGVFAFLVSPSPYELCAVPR
Series [2] in a line: AUC (0 to infinity) in C57BL/6J mouse 1 mg/kg, iv measured up to 30 hrs by LC-MS/MS analysis. The class given is ADME, organism-based. On the set-up: dose 1 mg/kg, time infinity, route intravenous. As to conditions: in vivo. Put shortly: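 Single-dose PK in male C57BL/6J mice (n = 6), dosed 1 mg/kg iv or 3 mg/kg orally. Plasma drug levels were measured by LC-MS, and PK parameters (Tmax, Cmax, t1/2, Cl, AUC, %F) were derived. Values are given as mean ± SD. Oral bioavailability was calculated against the iv AUC.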

Series [3] concerns Mus musculus. The series is described as follows: Antiarthritic activity in complete Freund's adjuvant-induced DBA1/J mouse arthritis model assessed as inhibition in clinical arthritis score at 10 mg/kg, po administered […] relative to control. The class given is functional, organism-based. Put shortly:
(§1)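 Male DBA1j mice had arthritis induced with a collagen mixture and were enrolled once clinical signs appeared. Animals were split into four groups of eight: vehicle, a positive control and two doses of test compound. Treatment ran four weeks. The read-out was percentage inhibition of clinical arthritis score versus the vehicle group.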

For series [4], the system named is TMD8. Description: Antitumor activity against human TMD8 cells xenografted in SCID mouse assessed as decrease in tumor volume at 3 to 30 mg/kg/day, po QD for 16 days and measured every alternate day. The class given is functional, organism-based. In short, it runs like this: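 Male SCID mice were inoculated with TMD-8 cells. Oral doses of 3, 10 and 30 mg/kg/day were given. The efficacy endpoint was inhibition of tumor volume relative to the vehicle (untreated) group.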
(In general: Xenograft models place foreign cells or tissue in a host animal.)

The nature of series [5]: Toxicity in human TMD8 cells xenografted SCID mouse assessed as decrease in body weight at 30 mg/kg/day, po QD for 16 days. The class given is organism-based. As to conditions: in vivo, 384 h. Put shortly:
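Male SCID mice bearing TMD-8 xenografts received oral doses of 3, 10 or 30 mg/kg/day. Body weight was recorded during treatment.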

Series [6] is filed under the species Homo sapiens. Description: Selectivity ratio of IC50 for human PI3Kbeta to IC50 for human PI3Kdelta. In short, it runs like this:
(§2)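 IC50s for the PI3K α, β, γ and δ isoforms came from a commercial PI3K inhibitory activity assay kit. Each IC50 is the mean of at least two experiments. The ratio is the α, β or γ IC50 divided by the δ IC50.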

The target in series [7] is Phosphatidylinositol 4,5-bisphosphate 3-kinase catalytic subunit alpha isoform (Homo sapiens, UniProt P42336). Description: Inhibition of human PI3Kalpha using PIP2 as substrate after 1 hr.
Sequence of Phosphatidylinositol 4,5-bisphosphate 3-kinase catalytic subunit alpha isoform (P42336 whole entry, looked up, canonical isoform): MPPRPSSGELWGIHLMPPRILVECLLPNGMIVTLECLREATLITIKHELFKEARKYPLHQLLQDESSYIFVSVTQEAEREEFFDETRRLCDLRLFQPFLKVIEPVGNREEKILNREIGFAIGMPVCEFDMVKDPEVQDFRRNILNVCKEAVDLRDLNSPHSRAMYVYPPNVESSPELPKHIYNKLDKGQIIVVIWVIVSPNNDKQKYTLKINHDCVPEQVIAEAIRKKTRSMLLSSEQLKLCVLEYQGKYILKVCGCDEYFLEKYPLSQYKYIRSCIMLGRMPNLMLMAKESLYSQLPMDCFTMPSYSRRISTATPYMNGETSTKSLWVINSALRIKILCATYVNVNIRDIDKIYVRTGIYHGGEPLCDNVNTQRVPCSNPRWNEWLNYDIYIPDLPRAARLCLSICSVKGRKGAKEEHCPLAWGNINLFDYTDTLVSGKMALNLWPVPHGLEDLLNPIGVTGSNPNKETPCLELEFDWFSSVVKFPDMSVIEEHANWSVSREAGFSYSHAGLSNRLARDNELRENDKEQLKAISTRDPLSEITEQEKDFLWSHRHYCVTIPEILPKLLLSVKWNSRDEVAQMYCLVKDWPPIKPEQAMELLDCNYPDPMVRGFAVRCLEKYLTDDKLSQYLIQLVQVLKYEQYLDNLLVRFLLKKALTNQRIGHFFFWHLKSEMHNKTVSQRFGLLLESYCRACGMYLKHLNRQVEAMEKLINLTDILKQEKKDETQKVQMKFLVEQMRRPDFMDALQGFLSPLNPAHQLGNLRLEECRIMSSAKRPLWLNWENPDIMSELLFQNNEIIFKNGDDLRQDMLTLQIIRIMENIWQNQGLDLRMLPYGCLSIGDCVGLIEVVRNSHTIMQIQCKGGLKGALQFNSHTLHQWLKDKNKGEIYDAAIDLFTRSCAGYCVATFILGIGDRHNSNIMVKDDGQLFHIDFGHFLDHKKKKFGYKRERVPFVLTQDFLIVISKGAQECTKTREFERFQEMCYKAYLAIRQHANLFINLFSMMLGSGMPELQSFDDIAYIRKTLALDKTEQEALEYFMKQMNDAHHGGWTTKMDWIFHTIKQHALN
In series [8] the target is Phosphatidylinositol 4,5-bisphosphate 3-kinase catalytic subunit gamma isoform (Homo sapiens, UniProt P48736). Description: Inhibition of human PI3Kgamma using PIP2 as substrate after 1 hr.
Sequence of Phosphatidylinositol 4,5-bisphosphate 3-kinase catalytic subunit gamma isoform (P48736 whole entry, canonical isoform): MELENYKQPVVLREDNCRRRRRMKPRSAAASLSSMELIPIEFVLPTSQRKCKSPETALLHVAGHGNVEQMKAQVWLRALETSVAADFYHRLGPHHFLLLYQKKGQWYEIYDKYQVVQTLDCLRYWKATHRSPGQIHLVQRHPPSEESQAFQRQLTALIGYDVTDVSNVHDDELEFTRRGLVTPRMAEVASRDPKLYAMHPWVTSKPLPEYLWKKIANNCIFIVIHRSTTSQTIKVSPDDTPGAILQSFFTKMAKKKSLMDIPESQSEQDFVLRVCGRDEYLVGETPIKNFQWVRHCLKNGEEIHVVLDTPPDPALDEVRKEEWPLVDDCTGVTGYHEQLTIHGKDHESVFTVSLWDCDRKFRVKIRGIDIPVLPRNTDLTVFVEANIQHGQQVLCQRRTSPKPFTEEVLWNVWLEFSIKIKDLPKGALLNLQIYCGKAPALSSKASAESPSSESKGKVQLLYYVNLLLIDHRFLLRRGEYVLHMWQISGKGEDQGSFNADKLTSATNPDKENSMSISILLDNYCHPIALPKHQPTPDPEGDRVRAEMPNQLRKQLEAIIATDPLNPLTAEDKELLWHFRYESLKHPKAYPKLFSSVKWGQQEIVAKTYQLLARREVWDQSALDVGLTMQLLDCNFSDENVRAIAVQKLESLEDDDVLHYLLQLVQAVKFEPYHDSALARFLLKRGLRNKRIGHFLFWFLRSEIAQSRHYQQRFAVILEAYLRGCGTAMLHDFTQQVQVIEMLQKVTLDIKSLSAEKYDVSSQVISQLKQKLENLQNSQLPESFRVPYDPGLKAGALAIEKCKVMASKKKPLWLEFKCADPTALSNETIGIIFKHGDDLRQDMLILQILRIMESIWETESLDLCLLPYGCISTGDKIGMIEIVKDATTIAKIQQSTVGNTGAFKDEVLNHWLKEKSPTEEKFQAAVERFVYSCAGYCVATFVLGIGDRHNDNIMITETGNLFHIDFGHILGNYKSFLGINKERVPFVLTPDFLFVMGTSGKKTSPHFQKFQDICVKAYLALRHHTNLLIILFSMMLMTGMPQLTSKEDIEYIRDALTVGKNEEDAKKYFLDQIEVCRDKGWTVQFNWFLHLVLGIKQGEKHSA
For series [9], the target named is T1, Phosphatidylinositol 4,5-bisphosphate 3-kinase catalytic subunit delta isoform (Homo sapiens, UniProt O00329).
T1 sequence (O00329 whole entry): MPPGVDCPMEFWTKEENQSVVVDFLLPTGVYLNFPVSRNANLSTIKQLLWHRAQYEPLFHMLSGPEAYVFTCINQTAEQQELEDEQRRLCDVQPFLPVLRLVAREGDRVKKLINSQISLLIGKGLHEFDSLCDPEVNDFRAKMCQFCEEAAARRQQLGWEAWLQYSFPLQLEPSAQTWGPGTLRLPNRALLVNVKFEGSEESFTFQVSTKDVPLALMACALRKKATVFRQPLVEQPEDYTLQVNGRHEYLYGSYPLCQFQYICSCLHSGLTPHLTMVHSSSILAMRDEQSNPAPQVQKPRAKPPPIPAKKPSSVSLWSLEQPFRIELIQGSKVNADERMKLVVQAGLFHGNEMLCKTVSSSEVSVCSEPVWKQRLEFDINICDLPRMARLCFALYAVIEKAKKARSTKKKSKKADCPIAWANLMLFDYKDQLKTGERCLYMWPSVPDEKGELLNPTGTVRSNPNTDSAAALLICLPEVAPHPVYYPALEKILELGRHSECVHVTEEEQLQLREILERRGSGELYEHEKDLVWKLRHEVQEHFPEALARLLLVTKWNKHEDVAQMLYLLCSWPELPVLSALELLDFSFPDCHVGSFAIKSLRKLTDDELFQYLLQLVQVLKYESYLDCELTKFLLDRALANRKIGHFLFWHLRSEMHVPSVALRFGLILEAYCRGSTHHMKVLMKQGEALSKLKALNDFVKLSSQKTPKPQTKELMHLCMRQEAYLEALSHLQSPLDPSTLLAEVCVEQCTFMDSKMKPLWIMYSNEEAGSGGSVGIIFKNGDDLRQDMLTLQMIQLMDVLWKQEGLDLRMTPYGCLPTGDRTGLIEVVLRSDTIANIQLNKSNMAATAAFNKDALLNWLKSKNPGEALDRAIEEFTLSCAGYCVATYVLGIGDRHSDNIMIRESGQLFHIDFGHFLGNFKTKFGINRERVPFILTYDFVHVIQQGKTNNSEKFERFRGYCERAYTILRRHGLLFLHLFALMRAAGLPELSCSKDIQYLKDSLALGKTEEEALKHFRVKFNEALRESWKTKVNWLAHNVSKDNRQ
The series is described as follows: Inhibition of human PI3Kdelta using PIP2 as substrate after 1 hr.

Series [10] can be described thus: Toxicity in DBA1/J mouse assessed as reduction in body weight at 30 mg/kg, po administered for […] measured thrice per week. As to conditions: in vivo. The class given is organism-based. Put shortly: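 The model was collagen-induced arthritis in male DBA1j mice, with eight per group and four weeks of treatment. Body weight was recorded three times weekly as a marker of treatment-related side effects.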

Series [11] in a line: Tmax in C57BL/6J mouse at 3 mg/kg, po measured up to 30 hrs by LC-MS/MS analysis. The class given is ADME, organism-based. Particulars: in vivo. In short, it runs like this: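 Male C57BL/6J mice (n = 6) received single doses of 3 mg/kg po or 1 mg/kg iv. Plasma concentrations were measured by LC-MS. Values are mean ± SD. Oral bioavailability (%F) was calculated from the ratio to iv AUC.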

Series [12] relates to Mus musculus. The series is described as follows: Antiarthritic activity in complete Freund's adjuvant-induced DBA1/J mouse arthritis model assessed as inhibition in clinical arthritis score at 30 mg/kg, po […] relative to control. The class given is functional, organism-based. Put shortly: as §1
For series [13], the species on record is Homo sapiens. The series is described as follows: Selectivity ratio of IC50 for human PI3Kgamma to IC50 for human PI3Kdelta. In short, it runs like this: as §2

`COc1ccc(Cn2c(=O)n(C)c3c4cc(-c5cnc(OC)c(NS(C)(=O)=O)c5)ccc4ncc32)cc1`: the inhibition (as a rule, the change of the read-out against control, counted positive when it falls) at 10 min, 10 µM in [1] was below 10%. Besides, in series [2], the area under the curve (AUC) (in general, concentration integrated over time) was determined as 1850 ng·h/mL. In addition, the inhibition result in [3] and in [12] was “Active” each time. Also, the Activity result was “Dose-dependent effect” in [4], “Non-Toxic” in [5] and “Non-Toxic” in series [10]. Also, the results for the Ratio IC50 in series [6] and in series [13] were 310 and 59, respectively. Also, the pIC50 (commonly −log10 of the IC50, conventionally taken in molar units) in series [7] is 6.05; in series [8] it was 6.95; in [9] it was 8.72. Further, the time of peak concentration (Tmax) (in general, the time from dosing to the highest level) in series [11] was found to be 15 min.
